# Active and inactive are the calls of the source. The rule behind the calls is not given here.
# Legend:
# Mythimna separata [1] = assay: In vivo insecticidal activity against pre-third-instar larval stage of Mythimna separata (Oriental armyworm) in corn leaves assessed as induction of loss of body liquid at 1 mg/ml treated for 3 secs before larval infestation on corn leaves measured after 48 hr by leaf-dipping method; type: functional, organism-based
# Procedure, shortened: (§1)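 Leaf-dipping bioassay on pre-third-instar Mythimna separata larvae, with compounds applied at 1 mg/mL. Toosendanin, a commercial insecticide from Melia azedarach, served as the positive control.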
# Mythimna separata [2] = assay: In vivo insecticidal activity against pre-third-instar larval stage of Mythimna separata (Oriental armyworm) in corn leaves assessed as induction of larval immobility at 1 mg/ml treated for 3 secs before larval infestation on corn leaves measured after 48 hr by leaf-dipping method; type: functional, organism-based; procedure, shortened: as §1
# Mythimna separata [3] = assay: In vivo insecticidal activity against pre-third-instar larval stage of Mythimna separata (Oriental armyworm) in corn leaves assessed as reduction in larval movement at 1 mg/ml treated for 3 secs before larval infestation on corn leaves measured after 24 hr by leaf-dipping method; type: functional, organism-based; procedure, shortened: as §1
# Mythimna separata [4] = assay: In vivo insecticidal activity against pre-third-instar larval stage of Mythimna separata (Oriental armyworm) in corn leaves assessed as corrected mortality rate at 1 mg/ml treated for 3 secs before larval infestation on corn leaves measured after 30 days by leaf-dipping method; type: functional; settings: 720 h; procedure, shortened: as §1
# Mythimna separata [5] = assay: In vivo insecticidal activity against pre-third-instar larval stage of Mythimna separata (Oriental armyworm) in corn leaves assessed as corrected mortality rate at 1 mg/ml treated for 3 secs before larval infestation on corn leaves measured after 20 days by leaf-dipping method; type: functional; settings: 480 h; procedure, shortened: as §1
# Mythimna separata [6] = assay: In vivo insecticidal activity against pre-third-instar larval stage of Mythimna separata (Oriental armyworm) in corn leaves assessed as corrected mortality rate at 1 mg/ml treated for 3 secs before larval infestation on corn leaves measured after 10 days by leaf-dipping method; type: functional; settings: 240 h; procedure, shortened: as §1
# Mythimna separata [7] = assay: In vivo insecticidal activity against pre-third-instar larval stage of Mythimna separata (Oriental armyworm) in corn leaves assessed as induction of molting to abnormal pupae at 1 mg/ml treated for 3 secs before larval infestation on corn leaves measured after 48 hr by leaf-dipping method; type: functional, organism-based; procedure, shortened: as §1
# Mythimna separata [8] = assay: In vivo insecticidal activity against pre-third-instar larval stage of Mythimna separata (Oriental armyworm) in corn leaves assessed as inhibition of adult emergence at 1 mg/ml treated for 3 secs before larval infestation on corn leaves by leaf-dipping method; type: functional, organism-based; procedure, shortened: as §1
# Mythimna separata [9] = assay: In vivo insecticidal activity against pre-third-instar larval stage of Mythimna separata (Oriental armyworm) in corn leaves assessed as inhibition of larval pupation at 1 mg/ml treated for 3 secs before larval infestation on corn leaves by leaf-dipping method; type: functional, organism-based; procedure, shortened: as §1
Structure (SMILES),Activity (Mythimna separata [1]),Activity (Mythimna separata [2]),Activity (Mythimna separata [3]),mortality at 1000 µg/mL (Mythimna separata [4]),mortality at 1000 µg/mL (Mythimna separata [5]),mortality at 1000 µg/mL (Mythimna separata [6]),Activity (Mythimna separata [7]),Activity (Mythimna separata [8]),Activity (Mythimna separata [9])
CCc1ccc(S(=O)(=O)Oc2c(OC)cc([C@@H]3c4cc5c(cc4C[C@H]4COC(=O)[C@@H]43)OCO5)cc2OC)cc1,Active,Active,Active,35.7%,27.6%,13.3%,Active,Active,Active
COc1cc([C@@H]2c3cc4c(cc3C[C@H]3COC(=O)[C@@H]32)OCO4)cc(OC)c1OS(=O)(=O)c1ccc(Cl)c([N+](=O)[O-])c1,Active,Active,Active,42.9%,20.7%,3.3%,Active,Active,Active
COc1ccc(S(=O)(=O)Oc2c(OC)cc([C@@H]3c4cc5c(cc4C[C@H]4COC(=O)[C@@H]43)OCO5)cc2OC)cc1,Active,Active,Active,46.4%,37.9%,33.3%,Active,Active,Active
COc1cc([C@@H]2c3cc4c(cc3C[C@H]3COC(=O)[C@@H]32)OCO4)cc(OC)c1OS(=O)(=O)c1ccc(C)cc1,Active,Active,Active,21.4%,10.3%,3.3%,Active,Active,Active
COc1cc([C@@H]2c3cc4c(cc3C[C@H]3COC(=O)[C@@H]32)OCO4)cc(OC)c1OS(=O)(=O)c1cccc([N+](=O)[O-])c1,Active,Active,Active,60.7%,27.6%,26.7%,Active,Active,Active
COc1cc([C@@H]2c3cc4c(cc3C[C@H]3COC(=O)[C@@H]32)OCO4)cc(OC)c1OS(=O)(=O)c1ccccc1,Active,Active,Active,35.7%,13.8%,16.7%,Active,Active,Active
COc1cc([C@@H]2c3cc4c(cc3C[C@H]3COC(=O)[C@@H]32)OCO4)cc(OC)c1O [4'-DEMETHYLDEOXYPODOPHYLLOTOXIN],Active,Active,Active,21.4%,13.8%,10%,Active,Active,Active
COc1cc([C@@H]2c3cc4c(cc3C[C@H]3COC(=O)[C@@H]32)OCO4)cc(OC)c1OS(=O)(=O)c1ccc(Br)cc1,Active,Active,Active,50%,31%,20%,Active,Active,Active
COc1cc([C@@H]2c3cc4c(cc3C[C@H]3COC(=O)[C@@H]32)OCO4)cc(OC)c1OC [DESOXYPODOPHYLLOTOXIN],Active,Active,Active,39.3%,20.7%,16.7%,Active,Active,Active
COc1cc([C@@H]2c3cc4c(cc3C[C@H]3COC(=O)[C@@H]32)OCO4)cc(OC)c1OS(=O)(=O)c1ccc(Cl)cc1,Active,Active,Active,25%,10.3%,10%,Active,Active,Active
CC(=O)O[C@@H]1C[C@H](O)[C@@]23CO[C@@H](O)[C@]1(C)[C@@H]2C[C@@H](O)[C@]1(C)[C@@H]3C(=O)[C@H](OC(C)=O)[C@@]2(C)[C@H](c3ccoc3)C[C@H]3O[C@]321 [TOOSENDANIN],–,–,–,46.4%,34.5%,30%,–,–,–

# — ChEMBL document CHEMBL3045347, “Natural products-based insecticidal agents 5. Design, semisynthesis and insecticidal activity of novel 4'-substituted benzenesulfonate derivatives of 4-deoxypodophyllotoxin against Mythimna separata Walker in vivo” (2010)
